Several values for one entry are separate records, joined by “and”; a condition that tells them apart may be missing. Identical values can stand only once.
Key:
Assay type in all cases: functional
[1] = target: ATP-dependent molecular chaperone HSP82 (Saccharomyces cerevisiae S288c) (UniProt P02829); assay: Inhibition of yeast Hsp90 ATPase activity at 40 uM
[2] = target: ATP-dependent molecular chaperone HSP82 (Saccharomyces cerevisiae S288c, UniProt P02829); assay: Inhibition of yeast Hsp90 ATPase activity
Sequence of ATP-dependent molecular chaperone HSP82 (P02829 whole entry): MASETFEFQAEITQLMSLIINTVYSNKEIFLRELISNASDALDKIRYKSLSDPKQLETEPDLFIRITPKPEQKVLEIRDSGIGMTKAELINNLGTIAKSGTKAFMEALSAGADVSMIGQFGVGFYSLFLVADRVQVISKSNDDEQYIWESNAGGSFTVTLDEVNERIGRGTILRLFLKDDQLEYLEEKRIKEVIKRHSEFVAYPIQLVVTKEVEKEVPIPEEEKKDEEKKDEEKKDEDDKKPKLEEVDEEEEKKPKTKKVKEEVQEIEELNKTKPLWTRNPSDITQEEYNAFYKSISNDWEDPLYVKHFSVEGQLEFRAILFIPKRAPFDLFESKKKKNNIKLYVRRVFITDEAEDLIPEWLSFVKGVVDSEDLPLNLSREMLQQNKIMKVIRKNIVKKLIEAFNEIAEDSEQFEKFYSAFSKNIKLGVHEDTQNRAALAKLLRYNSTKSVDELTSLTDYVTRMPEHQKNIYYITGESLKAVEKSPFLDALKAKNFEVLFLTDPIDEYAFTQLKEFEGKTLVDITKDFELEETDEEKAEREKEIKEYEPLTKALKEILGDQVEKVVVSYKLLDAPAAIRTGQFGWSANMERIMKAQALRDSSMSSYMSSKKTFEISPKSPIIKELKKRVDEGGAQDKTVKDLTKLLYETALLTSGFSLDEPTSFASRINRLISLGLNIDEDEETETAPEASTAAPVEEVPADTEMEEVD
In short: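 Yeast Hsp90 ATPase activity assay. Original conditions were 1 mM ATP substrate, incubated 3 h at 37 °C. Later optimised conditions used lower ATP and enzyme concentrations, with overnight incubation at 37 °C. IC50 values derived.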

[3] = test system: HCT-116; assay: Inhibition of HCT116 human colon cancer cell proliferation
In short: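 HCT116 colon cancer cells; growth inhibition measured by sulforhodamine B (SRB) assay; GI50 derived.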

Sequence of ATP-dependent molecular chaperone HSP82 (Saccharomyces cerevisiae S288c) (P02829 whole entry, looked up): as the sequence (P02829 whole entry) above

| inhibition [1] | IC50 [2] | GI50 [3] | SMILES |
| --- | --- | --- | --- |
| 0% | – | – | Cc1n[nH]c(-c2ccc(O)cc2O)c1Oc1ccc(F)cc1 |
| 0% | – | – | CCC(C)c1cc(-c2[nH]ncc2-c2ccc3c(c2)OCCO3)c(O)cc1OC (stereo not given) |
| – | > 100 µM | – | COc1ccc(-c2cn(C)nc2-c2cc(Cl)c(O)cc2O)cc1OC |
| 15% | – | – | CC(C)c1cc(-c2[nH]ncc2-c2nc3ccccc3s2)c(O)cc1O |
| 79% | – | 4.1 µM | CCc1cc(-c2[nH]nc(C)c2-c2ccc3c(c2)OCCO3)c(O)cc1O |
| 10% | – | – | CCC(C)c1cc(-c2[nH]ncc2-c2ccccc2)c(O)cc1OC (stereo not given) |
| 26% | – | – | Cc1n[nH]c(-c2ccc(O)cc2O)c1-c1ccc2c(c1)OCCO2 |
| – | 1.6 µM | 23 µM | Oc1cc(O)c(-c2n[nH]cc2-c2ccc3c(c2)OCCO3)cc1Cl |
| 80% | – | 0.021 µM | C=CCNC1=C2CC(C)C[C@H](OC)C(O)C(C)/C=C(\C)[C@H](OC(N)=O)[C@@H](OC)/C=C\C=C(/C)C(=O)NC(=CC1=O)C2=O (single isomer, unassigned) [TANESPIMYCIN] |
| – | 12.8 µM | 31 µM | N#CCCCOc1ccccc1-c1cn[nH]c1-c1cc(Cl)c(O)cc1O |
| 20% | – | – | COc1cc(O)c(-c2[nH]ncc2-c2ccc3c(c2)OCO3)cc1C(C)C |
| – | 2.4 µM | 30 µM | N#CCCCOc1cccc(-c2cn[nH]c2-c2cc(Cl)c(O)cc2O)c1 |
| 25% | 46.1 µM | – | CCCc1cc(-c2[nH]nc(C)c2-c2ccc3c(c2)OCCO3)c(O)cc1O |
| – | < 1 µM | 3.6 µM | Cc1n[nH]c(-c2cc(Cl)c(O)cc2O)c1-c1ccc(OCCCC#N)cc1 |
| 64% | – | – | CCC(C)c1cc(-c2[nH]ncc2-c2ccc3c(c2)OCO3)c(O)cc1O (stereo not given) |
| – | 1.65 µM | 6.4 µM | Cc1n[nH]c(-c2cc(Cl)c(O)cc2O)c1-c1ccccc1 |
| – | 25.5 µM | – | Cc1[nH]nc(-c2cc(Cl)ccc2O)c1-c1ccc2c(c1)OCCO2 |
| – | 2.4 µM | 13 µM | COc1ccc(-c2c[nH]nc2-c2cc(Cl)c(O)cc2O)cc1OC |
| – | < 1 µM | 6.8 µM | N#CCCCOc1ccc(-c2cn[nH]c2-c2cc(Cl)c(O)cc2O)cc1 |
| – | 22.3 µM | – | CCC(C)c1cc(-c2n[nH]cc2-c2ccc3c(c2)OCO3)c(O)cc1O (stereo not given) |
| – | 8.9 µM and 7.1 µM | – | CCc1cc(-c2n[nH]c(C)c2-c2ccc3c(c2)OCCO3)c(O)cc1O |
| 25% | – | – | COc1ccc(-c2[nH]nc(C)c2-c2ccc3c(c2)OCCCO3)c(O)c1 |
| 90% | – | 0.067 µM | COC1=C2CC(C)C[C@H](OC)C(O)C(C)/C=C(\C)[C@H](OC(N)=O)[C@@H](OC)/C=C\C=C(/C)C(=O)NC(=CC1=O)C2=O (single isomer, unassigned) [GELDANAMYCIN] |
| – | 1.55 µM | 11 µM | Oc1cc(O)c(-c2n[nH]cc2-c2ccc(-c3ccc(F)cc3)cc2)cc1Cl |
| – | < 1 µM | 4 µM | Cc1[nH]nc(-c2cc(Cl)c(O)cc2O)c1-c1ccc2c(c1)OCCO2 |
| 13% | – | – | COc1ccc(-c2c[nH]nc2-c2cc(C(C)C)c(OC)cc2O)cc1 |
| – | > 100 µM | – | Cc1n[nH]c(-c2ccc(O)c(Cl)c2)c1-c1ccc2c(c1)OCCO2 |
